What was measured:
[1] = system: HepG2; experiment: Cytotoxicity against human HepG2 cells after 48 hrs by MTT assay; type: functional; conditions: HepG2, 48 h
Summary of the method: (§1)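 Cell lines were grown in modified Eagle's medium with 10% FBS. Cells were seeded at 10,000 per well and left 24 h to attach in humid 5% CO₂. Viability was measured by MTT, with formazan dissolved in DMSO and absorbance read at 562 nm. Results are % cytotoxicity/viability, triplicates.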

[2] = target: T1, Aminopeptidase N (Sus scrofa, UniProt P15145); experiment: Inhibition of porcine aminopeptidase-N using Leu-pNA as substrate after 30 mins
T1 sequence (P15145 whole entry): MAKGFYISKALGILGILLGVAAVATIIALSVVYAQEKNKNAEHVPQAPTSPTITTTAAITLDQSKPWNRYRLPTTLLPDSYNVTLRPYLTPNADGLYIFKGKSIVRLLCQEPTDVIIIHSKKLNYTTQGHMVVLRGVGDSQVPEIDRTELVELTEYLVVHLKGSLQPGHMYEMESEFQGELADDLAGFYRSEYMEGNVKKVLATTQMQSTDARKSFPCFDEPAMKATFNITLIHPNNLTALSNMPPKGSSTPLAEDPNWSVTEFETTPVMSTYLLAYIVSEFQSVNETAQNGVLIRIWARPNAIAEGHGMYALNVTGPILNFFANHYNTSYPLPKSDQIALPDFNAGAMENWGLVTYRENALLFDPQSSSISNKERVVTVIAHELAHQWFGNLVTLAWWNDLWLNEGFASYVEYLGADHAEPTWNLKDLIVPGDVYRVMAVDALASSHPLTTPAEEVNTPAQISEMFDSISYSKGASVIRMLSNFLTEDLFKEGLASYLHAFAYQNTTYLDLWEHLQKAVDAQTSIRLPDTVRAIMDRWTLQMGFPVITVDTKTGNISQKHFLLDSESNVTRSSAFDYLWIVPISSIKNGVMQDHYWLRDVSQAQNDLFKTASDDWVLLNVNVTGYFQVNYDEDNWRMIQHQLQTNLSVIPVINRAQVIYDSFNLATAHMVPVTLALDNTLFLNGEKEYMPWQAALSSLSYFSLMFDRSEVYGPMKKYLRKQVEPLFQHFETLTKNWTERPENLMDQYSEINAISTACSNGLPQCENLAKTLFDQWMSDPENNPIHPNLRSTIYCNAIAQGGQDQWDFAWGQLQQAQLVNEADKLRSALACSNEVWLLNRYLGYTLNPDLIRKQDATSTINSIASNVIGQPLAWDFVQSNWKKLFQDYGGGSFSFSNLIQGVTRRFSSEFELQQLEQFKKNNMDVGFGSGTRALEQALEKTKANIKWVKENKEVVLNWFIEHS
Summary of the method: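 Commercial porcine enzyme was preincubated with compound in triplicate for 30 min at 37 °C. Substrate was then added and the immediate absorbance rise at 405 nm recorded. IC₅₀ was computed from the concentration series.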

[3] = Inhibition of Escherichia coli aminopeptidase-N using Leu-pNA as substrate after 30 mins
Summary of the method: (§2)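 Enzyme was preincubated with compound in triplicate for 30 min at 37 °C in 10 mM Tris pH 7.5, 100 mM NaCl. Leu-pNA was then added and the immediate absorbance rise followed at 405 nm. IC₅₀ was computed from the concentration series.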

[4] = system: HeLa; experiment: Cytotoxicity against human HeLa cells after 48 hrs by MTT assay; type: functional; summary of the method: as §1
[5] = Inhibition of Plasmodium falciparum aminopeptidase-N using Leu-pNA as substrate after 30 mins; summary of the method: as §2
[6] = system: A549; experiment: Cytotoxicity against human A549 cells after 48 hrs by MTT assay; type: functional; conditions: A549, 48 h; summary of the method: as §1
[7] = target: Puromycin-sensitive aminopeptidase (Homo sapiens, UniProt P55786); experiment: Inhibition of recombinant human puromycin sensitive aminopeptidase using Leu-pNA as substrate after 30 mins
Sequence of Puromycin-sensitive aminopeptidase (P55786 whole entry): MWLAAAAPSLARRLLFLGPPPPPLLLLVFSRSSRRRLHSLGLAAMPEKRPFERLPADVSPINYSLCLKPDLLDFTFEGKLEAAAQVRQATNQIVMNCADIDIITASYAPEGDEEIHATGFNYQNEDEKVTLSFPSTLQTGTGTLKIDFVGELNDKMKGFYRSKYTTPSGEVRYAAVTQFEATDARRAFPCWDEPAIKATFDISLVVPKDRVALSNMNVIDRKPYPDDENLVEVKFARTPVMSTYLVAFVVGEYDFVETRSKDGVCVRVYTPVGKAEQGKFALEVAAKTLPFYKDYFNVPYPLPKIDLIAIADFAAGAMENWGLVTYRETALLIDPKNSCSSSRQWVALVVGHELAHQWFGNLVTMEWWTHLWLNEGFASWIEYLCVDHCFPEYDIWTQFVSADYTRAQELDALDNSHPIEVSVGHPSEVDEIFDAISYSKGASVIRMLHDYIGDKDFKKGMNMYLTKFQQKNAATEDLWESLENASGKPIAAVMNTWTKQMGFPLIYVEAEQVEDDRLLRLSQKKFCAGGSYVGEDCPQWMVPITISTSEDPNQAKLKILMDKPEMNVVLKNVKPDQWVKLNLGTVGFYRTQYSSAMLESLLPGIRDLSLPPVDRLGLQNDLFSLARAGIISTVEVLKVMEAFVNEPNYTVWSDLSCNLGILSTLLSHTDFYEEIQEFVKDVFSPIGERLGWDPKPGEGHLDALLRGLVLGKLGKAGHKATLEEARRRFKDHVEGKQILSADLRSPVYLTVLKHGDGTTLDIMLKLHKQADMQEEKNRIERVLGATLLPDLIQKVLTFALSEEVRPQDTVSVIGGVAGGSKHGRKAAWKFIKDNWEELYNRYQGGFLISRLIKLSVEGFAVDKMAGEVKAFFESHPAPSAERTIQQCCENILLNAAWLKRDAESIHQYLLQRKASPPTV

| SMILES | GI50 [1] | IC50 [2] | IC50 [3] | GI50 [4] | IC50 [5] | GI50 [6] | IC50 [7] |
| --- | --- | --- | --- | --- | --- | --- | --- |
| CCOC(=O)C1=C(Nc2ccc(C)cc2)CC(c2ccccc2)N(c2ccc(C)cc2)C1c1ccccn1 (stereo not given) | > 100 µM | > 100 µM | > 100 µM | 90.7 µM | > 100 µM | > 100 µM | – |
| CCOC(=O)C1=C(Nc2ccccc2)CC(c2ccc(Br)cc2)N(c2ccccc2)C1c1ccc([N+](=O)[O-])cc1 (stereo not given) | > 100 µM | – | – | 10.6 µM | – | > 100 µM | – |
| CCOC(=O)C1=C(Nc2ccc(C)cc2)CC(c2ccc(F)cc2)N(c2ccc(C)cc2)C1c1ccc(F)cc1 (stereo not given) | 14.9 µM | – | – | > 100 µM | – | > 100 µM | – |
| OC1=CC(c2ccccn2)N(c2ccccc2)C(c2ccccn2)C1 (stereo not given) | – | > 100 µM | > 100 µM | – | > 100 µM | – | – |
| CCOC(=O)C1=C(Nc2ccccc2)CC(c2ccc(Cl)cc2)N(c2ccccc2)C1c1cccnc1 (stereo not given) | 11.9 µM | > 100 µM | > 100 µM | 9.95 µM | > 100 µM | > 100 µM | – |
| CCOC(=O)C1=C(Nc2ccccc2)CC(c2cc(OC)c(OC)c(OC)c2)N(c2ccccc2)C1c1cccnc1 (stereo not given) | – | > 100 µM | > 100 µM | – | > 100 µM | – | – |
| CCOC(=O)C1=C(Nc2ccccc2)CC(c2ccc(C#N)cc2)N(c2ccccc2)C1c1cccnc1 (stereo not given) | 13.7 µM | > 100 µM | > 100 µM | > 100 µM | > 100 µM | > 100 µM | – |
| CCOC(=O)C1=C(Nc2ccccc2)CC(c2ccc(F)cc2)N(c2ccccc2)C1c1ccc([N+](=O)[O-])cc1 (stereo not given) | > 100 µM | – | – | 88.2 µM | – | > 100 µM | – |
| CCOC(=O)C1=C(Nc2ccccc2)CC(c2ccccn2)N(c2ccccc2)C1c1ccccn1 (stereo not given) | – | > 100 µM | > 100 µM | – | > 100 µM | – | – |
| CCOC(=O)C1=C(Nc2ccccc2)CC(c2ccc(Br)cc2)N(c2ccccc2)C1c1cccs1 (stereo not given) | – | > 100 µM | > 100 µM | – | > 100 µM | – | – |
| CCOC(=O)C1=C(Nc2ccccc2)CC(c2cccnc2)N(c2ccccc2)C1c1cccnc1 (stereo not given) | 81.5 µM | > 100 µM | > 100 µM | 87.9 µM | > 100 µM | > 100 µM | – |
| CCOC(=O)C1C(=O)CC(c2cccnc2)N(c2ccccc2)C1c1cccnc1 (stereo not given) | 11.2 µM | > 100 µM | > 100 µM | 9.32 µM | > 100 µM | > 100 µM | – |
| COC(=O)C1=C(Nc2ccccc2)CC(c2ccc([N+](=O)[O-])cc2)N(c2ccccc2)C1c1ccc([N+](=O)[O-])cc1 (stereo not given) | – | > 100 µM | > 100 µM | – | > 100 µM | – | – |
| CCOC(=O)C1=C(Nc2ccccc2)CC(c2ccc(C#N)cc2)N(c2ccccc2)C1c1ccccn1 (stereo not given) | – | > 100 µM | > 100 µM | – | > 100 µM | – | – |
| OC1=CC(c2cccnc2)N(c2ccccc2)C(c2cccnc2)C1 (stereo not given) | – | > 100 µM | > 100 µM | – | > 100 µM | – | – |
| COc1ccc(C[C@H](N)C(=O)N[C@H]2[C@@H](O)[C@H](n3cnc4c(N(C)C)ncnc43)O[C@@H]2CO)cc1 [PUROMYCIN] | – | > 100 µM | > 100 µM | – | > 100 µM | – | 2.45 µM |
| CCOC(=O)C1C(=O)CC(c2ccccn2)N(c2ccccc2)C1c1ccccn1 (stereo not given) | – | > 100 µM | > 100 µM | – | > 100 µM | – | – |
| COc1cccc2c1C(=O)c1c(O)c3c(c(O)c1C2=O)C[C@@](O)(C(=O)CO)C[C@@H]3O[C@H]1C[C@H](N)[C@H](O)[C@H](C)O1 [DOXORUBICIN] | 4.45 µM | – | – | 7.51 µM | – | 8.14 µM | – |

Source: ChEMBL document CHEMBL3739274, “Highly functionalized tetrahydropyridines are cytotoxic and selective inhibitors of human puromycin sensitive aminopeptidase” (Eur J Med Chem, 2015)
